This series can be described thus: Toxicity liver stage against HepG2, at 10uM. Set-up: test concentration 10 uM, cell line HepG2-A16-CD81EGFP. The conditions noted are these: human, HepG2-A16-CD81EGFP cells; read-out: INHIBITION
It is filed as cell-based. The procedure, abridged: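 Uninfected HepG2-A16-CD81EGFP cells, 3 × 10^3 per well, 1536-well, plated on prespotted compound at 10 μM final, parasite-free screening media added to match infected plates; puromycin 10 μM positive, DMSO 0.5% negative; run in parallel with 48 h PbLuc assay at 37 °C, 5% CO2; viability by CellTiter-Glo luminescence, normalized to controls.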

The structures appear in SMILES notation.

For the compound `Cc1ccc(C)c(C(O)CN(C)Cc2nnc3ccccn23)c1` (stereo not drawn), the cytotoxicity at 10 µM was -13.8%. Regarding `CCCc1nc(C(=O)N2CCCn3nc(CCC(=O)O)cc3C2)cs1`, the cytotoxicity at 10 µM was -9.84%. With `Cc1nn(-c2ccccc2)c2nc(C(C)(C)CN3CCN(C)CC3)[nH]c12` the figure was -2.13%. Take `CCNC(c1cccnc1)c1ccc(F)c(C)c1` (stereo not drawn): the cytotoxicity at 10 µM was -1.77%. With `O=c1c2sccc2nc2n1CCN(Cc1ccsc1)CC2`, the cytotoxicity at 10 µM was -25.4%. The value for `Cc1cc(C(=O)N2CCCCC2C)ccc1NCC(=O)N1CCOCC1` (stereo not drawn) was 4.08%; that for `Cc1cc(C)c(N(CC(O)CNCc2ccccc2)S(C)(=O)=O)c(C)c1` (stereo not drawn) was -12.7%. Consider `COCCn1ccc2c(C(=O)O)cccc21`, for which the cytotoxicity at 10 µM was -3.37%.

For the compound `CCc1nc(CN2CCCC(NCc3nnc(C4CC4)o3)C2)no1` (stereo not drawn), the cytotoxicity at 10 µM was -5.73%.

`COCCNC(=O)NC(C)COc1ccc(F)cc1F` (stereo not drawn): the cytotoxicity at 10 µM stood at 4.14%. The value for `O=C(NCCc1cccs1)N1CCC[C@H]1CO` was 10.3%; that for `Cc1nn(C)c(C)c1S(=O)(=O)NCC(C)(O)c1ccc2c(c1)OCO2` (stereo not drawn) was 1.77%. With `Cc1nc(CN(C)C2CCN(CC(=O)N3CCOCC3)C2)no1` (stereo not drawn) the figure was -4.91%; with `CCn1c(CN(C)C(C)CSC)nc2c(F)cccc21` (stereo not drawn), 5.73%.

As for `O=C(NCc1ccccn1)[C@@H]1CC[C@@H]2[C@@H](CCN2c2ncc(F)cn2)O1`, the cytotoxicity at 10 µM is -74.8%. With `Cc1ccc(CN2C[C@H](OCCN(C)C)[C@H]3COC[C@H]32)o1` the figure was 1.6%; with `CCN(CC)c1nc(C)cc(C(=O)Nc2cccc(C(N)=O)c2)n1`, 14.9%; with `Cc1nc2c(C(=O)N[C@H]3C[C@H]4CN(C)CCN4C3)cccc2[nH]1`, -7.98%. With `CC(C)CN(C)Cc1c[nH]nc1-c1ccc(F)cc1F` the figure was 2.38%; with `CNC(=O)C1CN(C)CCN(C(=O)CCn2nnc3ccccc32)C1` (stereo not drawn), 2.71%; with `O=S(=O)(NCC1(c2cccs2)CCOCC1)c1ccc2c(c1)OCCO2`, -1.64%.

Take `Cc1noc(C)c1CN1CCO[C@H]2CN(C(=O)N3CCCC3)C[C@H]21`: the cytotoxicity at 10 µM came to 8.01%. With `CCOCC1CN(Cc2ccsc2)Cc2cnn(C)c21` (stereo not drawn) the figure was 7.72%. The value for `Cc1cscc1C(=O)NC1CC(=O)N(C(C)C)C1=O` (stereo not drawn) was -6.51%; that for `O=C(C1CCOC1)N1CCc2ncnc(C3CC3)c2CC1` (stereo not drawn) was -2.62%. Consider `Cc1csc(NC(=O)CN2CCc3c(nc(C4CC4)n3C)C2)n1`, for which the cytotoxicity at 10 µM was -6.6%.

As for `CCNC(=O)c1ccc(N2CCCC(c3nccn3C(C)C)C2)nc1` (stereo not drawn), the cytotoxicity at 10 µM is -8.39%. With `Cc1noc(C(C)C)c1C(=O)NCCN1CCCCCC1=O` the figure was -9.07%; with `Cc1cn(CC(=O)NC2CCN(C(C)C)CC2)c2ccccc12`, 0.0531%; with `O=C(c1cccnc1)N1CCC[C@]2(C[C@H](Oc3ncccc3F)CO2)C1`, 0.37%. With `Nc1cc(-c2cncnc2C2CCN(C(=O)c3ccccc3)C2)ccn1` (stereo not drawn) the figure was 1.32%; with `O=C(NCCN1CCOCC1)c1ccn(-c2ccccc2F)n1`, 7.44%. The value for `O=C(c1ccc(-n2cc(Br)cn2)cc1)N1CCN(c2cnccn2)CC1` was 1.52%. Consider `Cn1ccnc1CNC(=O)CC1CCCCO1` (stereo not drawn), for which the cytotoxicity at 10 µM worked out at 1.24%. Consider `CCOC(=O)CN(CC(F)(F)F)C(=O)c1nc(C)n2ccccc12`, for which the cytotoxicity at 10 µM is -20.9%. With `Cc1ccc2c(c1)CCC21CCN(C(=O)CO)CC1` the figure was -8.13%. As to `NC(=O)C(NC(=O)COC1CCCC1)c1ccccc1` (stereo not drawn), the cytotoxicity at 10 µM worked out at 3.25%.

With `Cc1nc(NC(=O)CCOCC(F)(F)F)ccc1Br`, the cytotoxicity at 10 µM stood at 6.27%. With `Cn1nc(Cn2ccnc2)c2c1CN(c1nccs1)C2` the figure was 3.61%. The value for `Clc1cccc(OCCCN2CCOC(Cn3cncn3)C2)c1` (stereo not drawn) was -3.78%; that for `Cc1nccn1CCC1CCN(C2CCC3(CCNCC3)CC2)CC1` was -1.43%. The value for `Cc1cc(C)n(C2CCCN(C(=O)CCNS(C)(=O)=O)C2)n1` (stereo not drawn) was 6.62%. `CC(CNS(N)(=O)=O)c1ccc(F)c(F)c1` (stereo not drawn): the cytotoxicity at 10 µM is -12.1%. On to `Cc1cccc(C(=O)N2C[C@@H]3OCCN(c4ncccn4)[C@@H]3C2)n1`, for which the cytotoxicity at 10 µM is 0.523%.

With `Cc1cc(C)nc(N2CCC(OCCN3CCCCC3)C2)n1` (stereo not drawn), the cytotoxicity at 10 µM is -53.6%. With `Cc1nc(CC(=O)N2CCN(CCOc3ccccc3)CC2)cs1` the figure was -15.2%. The value for `O=C(CCc1ccccc1Cl)NS(=O)(=O)c1ccc2c(c1)OCCO2` was -6.69%; that for `N#Cc1ccc(N2CCN(c3ncccn3)CC2)c(C(F)(F)F)c1` was 36.3%; that for `O=S(=O)(c1ccccc1N1CC(n2cccn2)C1)C(F)(F)F` was 6.68%. `CC1N(CC2CC2)C(=O)COC12CCN(C(=O)c1cscn1)CC2` (stereo not drawn): the cytotoxicity at 10 µM was -8.04%.

Regarding `O=C1N(c2ccccc2)C[C@H]2CN(C3CCC3)CCN12`, the cytotoxicity at 10 µM came out at 6.09%.

On to `CSCCCN(CCN1CCOCC1)Cc1ccco1`, for which the cytotoxicity at 10 µM was 8.05%.

As to `Cc1ncc(CN2CCC3(CC2)CC(=O)N(C)C3)cn1`, the cytotoxicity at 10 µM amounted to 9.8%. The value for `O=C(c1ccoc1)N1CC[C@H]2OCC[C@@]2(COc2ncccc2F)C1` was -9.31%.

`CC(C)(C)S(=O)(=O)CCNC(=O)c1cnc(-c2ccccc2)nc1`: the cytotoxicity at 10 µM is 2.92%. The value for `Cc1ccc(NC(=O)NCCn2cnc(C)c(C)c2=O)cc1F` was 3.22%.

Regarding `CC(=O)N1CCC2(CCN(CC(C)C)C2)C1` (stereo not drawn), the cytotoxicity at 10 µM turned out to be 5.41%. For the compound `COCCN(C)C(=O)Nc1ccn(-c2cccc(C(F)(F)F)c2)n1`, the cytotoxicity at 10 µM was -2.16%. On to `Cc1cc(CCC(N)=O)cc(C2CCCN2Cc2ccnn2C)n1` (stereo not drawn), for which the cytotoxicity at 10 µM is -19.8%.

Consider `O=C(NCCNc1cnccn1)N1CCCCCC1`, for which the cytotoxicity at 10 µM is -3.33%. With `c1csc(CN2CC(c3nc(-c4cnccn4)no3)C2)c1` the figure was -8.28%; with `Cc1cc(N2CC(c3n[nH]c4nccnc34)C2)ncn1`, -11.2%; with `CNc1ncccc1C(=O)N1CCCC2(C1)C(=O)N(C)c1ccccc12` (stereo not drawn), -5.27%. Turning to `CN(C)c1nc2c(c(N3CCCC4(CC3)CNC(=O)O4)n1)CCCC2` (stereo not drawn), the cytotoxicity at 10 µM was -1.07%. The value for `COc1cc(C(=O)NS(=O)(=O)c2cncc(Br)c2)cc(OC)c1C` was 4.77%.

On to `COC(=O)c1cc(OCC2CCC2)cc(C(=O)NC2CCC(O)CC2)c1` (stereo not drawn), for which the cytotoxicity at 10 µM was -14.2%. The value for `CC(=O)Nc1ncc(S(=O)(=O)Nc2cccc(O)c2)s1` was 8.49%.

`Cc1nccnc1N1C[C@H](NC(=O)CNS(C)(=O)=O)[C@@H](C2CC2)C1`: the cytotoxicity at 10 µM is -10.3%. Regarding `Cn1ncc2c1NC(=O)CC2c1ccc(F)cc1` (stereo not drawn), the cytotoxicity at 10 µM was found to be 4.63%.

Consider `CN(C)c1nccnc1C1CCN(c2cnccn2)CC1`, for which the cytotoxicity at 10 µM is 4.58%. For the compound `CN(C)CCNC(=O)c1ccn(-c2ccc3ccccn23)n1`, the cytotoxicity at 10 µM was -0.0395%. The value for `CSC1(CNC(=O)NC(C)Cc2cccc(F)c2)CCOCC1` (stereo not drawn) was -15.6%; that for `CCCN(CCC)C(=O)c1cnn(C)c1C` was -128%; that for `Cc1noc(C)c1C(=O)N1CCSc2ccc(Cl)cc21` was -108%.

As for `Cc1cc(C(=O)N(C)S(=O)(=O)C(C)C)ccc1F`, the cytotoxicity at 10 µM was -54.3%. For `O=C(c1ccc(C2CCCO2)s1)N1Cc2ccccc2C1` (stereo not drawn), the cytotoxicity at 10 µM was -13.4%.

In the case of `CCNc1cc2c(nn1)CCN(C(=O)c1ccoc1)C2`, the cytotoxicity at 10 µM was -6.9%. As to `CCc1ccccc1-n1nnc(C(=O)O)c1-c1ccccn1`, the cytotoxicity at 10 µM is -6.42%. Consider `CC(=O)Nc1nc(C(=O)NCCOc2ccccc2)cs1`, for which the cytotoxicity at 10 µM was found to be 6.11%.

For `CCNC(=O)c1ccc(NC(=O)N(C)Cc2cc(C)on2)c(C)c1`, the cytotoxicity at 10 µM was found to be 6.2%. With `Cc1cc(-c2cnc(NC3CC3)nc2-c2ccoc2C)on1` the figure was 2.13%; with `Cn1cc(Br)c(=O)c(NS(=O)(=O)c2ccc3c(c2)CCC3)c1`, -3.47%; with `Cc1ccc(C(=O)NC2CCCN(S(C)(=O)=O)C2)c(=O)[nH]1` (stereo not drawn), 10.6%. The value for `CCOc1ccc(C(=O)Nc2c(C)nc3ccccn3c2=O)cc1` was 11.9%.

`O=C(NCC1Cn2nnc(-c3ccoc3)c2CO1)c1ccc[nH]1` (stereo not drawn): the cytotoxicity at 10 µM came to 2.61%.

Consider `Cc1csc(C2CCCN(C(=O)c3cnc[nH]3)C2)n1` (stereo not drawn), for which the cytotoxicity at 10 µM was -10.7%. The value for `CC(C)N(Cc1nccn1C)C(=O)c1cc(Cl)c[nH]c1=O` was -0.723%. The value for `O=C(Cc1ccc2c(c1)OCCO2)NCc1ccc(-n2cncn2)nc1` was -20.5%.

`COc1ccc2[nH]c(=O)c(CN(C)CCN3CCCC3)cc2c1`: the cytotoxicity at 10 µM is 1.97%. Regarding `COc1cnc(CN2CC(=O)N(c3ccc(C)cc3)CC2C)cc1O` (stereo not drawn), the cytotoxicity at 10 µM was found to be 4.01%. With `OCc1csc(N2C[C@@H](CN3CCCCCC3)[C@@H](CO)C2)n1` the figure was 2.65%.

`O=C(CN1CCNC1=O)NCc1ccc2sccc2c1`: the cytotoxicity at 10 µM stood at 5.05%. Turning to `N#Cc1ccccc1CNC(C(=O)N1CCOCC1)c1ccccc1` (stereo not drawn), the cytotoxicity at 10 µM stood at 11%.

With `O=C(Cc1ccc2c(c1)CCO2)N1CCCC(n2cccn2)C1` (stereo not drawn), the cytotoxicity at 10 µM came out at 5.67%. The value for `CCNC(=O)NC(=O)C(C)N(C)CCOc1ccccc1C` (stereo not drawn) was 3.45%; that for `O=C(COCCOc1ccccc1)NC1CCN(c2ncccn2)CC1` was -4.9%. As to `CNC(=O)c1ccc2c(c1)C1(CCN(C(C)C)CC1)C(=O)N2`, the cytotoxicity at 10 µM came out at 12.6%. The value for `CCN(CC)CCn1cc(NC2CCSCC2)cn1` was 2.5%.

For the origin of these results see ChEMBL document CHEMBL4513216, “Probing the Open Global Health Chemical Diversity Library for Multistage-Active Starting Points for Next-Generation Antimalarials” (ACS Infect Dis, 2020).
